Measured values of several laboratories.
CDK18 with cyclin Y: Cyclin-dependent kinase 18, with cyclin Y (CDK18, Homo sapiens, UniProt Q07002)
CDK18: Cyclin-dependent kinase 18 (CDK18, Homo sapiens, UniProt Q07002)

Structure (SMILES) | target | test | conditions | measurement | result
Cc1sc(C(=O)NC2COC2)cc1-n1cc(NC(=O)Nc2c(F)cccc2Cl)cn1 | CDK18 with cyclin Y | enzyme activity, inhibitor | 10 µM | remaining activity | 119%
Fc1cccc(-n2cnc3c(NCc4nc5c(F)c(F)ccc5[nH]4)nc(N4CCOCC4)nc32)c1 | CDK18 | binding, competition with immobilised ligand | 10 µM | binding vs control | 37%
Cc1ccc(C(=O)Nc2ccc(CN3CCN(C)CC3)c(C(F)(F)F)c2)cc1C#Cc1cnc2cccnn12 | CDK18 | enzyme activity, inhibitor | 23.5 nM | remaining activity | 89%
O=C(Nc1cnn(-c2csc(C(=O)NC3COC3)c2)c1)Nc1ccccc1Cl | CDK18 with cyclin Y | enzyme activity, inhibitor | 5 µM | remaining activity | 101%
CN1CC(Oc2cnc(C#N)cc2-c2ccn3nc(NC(=O)C4CC4)cc3c2)C1 | CDK18 with cyclin Y | enzyme activity, inhibitor | 1 µM | inhibition | 1%
CSc1cccnc1N1CCN(Cc2nc3ccccc3[nH]2)CC1 | CDK18 | cell-free assay, competition with immobilised ligand | 1 µM | remaining binding | 100%
COc1cc(Cl)c(C(=O)N[C@@H](CN[C@H]2CC[C@@H](N)CC2)Cc2ccc(C#N)cc2)cc1-c1ccc(CN[C@H](C)c2ccc(C)cc2)o1 | CDK18 with cyclin Y | enzyme activity, inhibitor | 1 µM | remaining activity | 103%
Nc1ncnc2occ(-c3ccc(NC(=O)Nc4cc(C(F)(F)F)ccc4F)cc3)c12 | CDK18 | cell-free assay, inhibitor | 20 µM | remaining signal | 0.1%
Cc1ccc(C(=O)NCc2ccsc2)cc1C#Cc1cn(C(C)C)c2ncnc(N)c12 | CDK18 with cyclin Y | enzyme activity, inhibitor | 1 µM | activity vs control | 82%
O=[N+]([O-])c1cccc2[nH]c(CNc3nc(N4CCOCC4)nc4c3ncn4-c3ccsc3)nc12 | CDK18 | binding, competition with immobilised ligand | 10 µM | binding vs control | 62%
O=C(NS(=O)(=O)c1ccc(NCC2CCOCC2)c([N+](=O)[O-])c1)c1ccc(N2CCN(Cc3ccc(C(F)(F)F)cc3-c3ccc(Cl)cc3)CC2)cc1Oc1cnc2[nH]ccc2c1 | CDK18 | cell-free assay, competition with immobilised ligand | 1 µM | remaining binding | 100%
